This is an account of results in ChEMBL document CHEMBL1152955, “Synthetic resveratrol aliphatic acid inhibits TLR2-mediated apoptosis and an involvement of Akt/GSK3beta pathway” (Bioorg Med Chem, 2009).

Data set [1] has as its system HEK293. Kind of data set: Inhibition of TLR2 expression in human HEK293 cells at 10 uM treated for 24 hrs measured after serum deprivation by Western blotting. The class given is functional, cell-based. In short, it runs like this:
(§1)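 HEK293 and TLR2-stably-transfected HEK293 cells in RPMI-1640 with 10% heat-inactivated FBS, 37 °C, 5% CO2; compound at 0, 10 or 100 uM for 24 h, then serum deprivation for 0, 12 or 24 h. Equal cell numbers lysed in RIPA buffer, 12% SDS-PAGE, nitrocellulose, anti-TLR2 immunoblot with GAPDH antibody, chemiluminescent detection; mean ± SEM of three independent experiments.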
(In western blotting, separated proteins are transferred to a membrane and probed.)

The subject of data set [2] is HEK293. Briefly: Inhibition of TLR2 expression in human HEK293 cells stably transfected with TLR2 at 100 uM treated for 24 hrs measured after serum deprivation by Western blotting. The class given is functional, cell-based. The essentials:
as §1

Data set [3] has as its system HEK293. Briefly: Inhibition of TLR2 expression in human HEK293 cells stably transfected with TLR2 at 10 uM treated for 24 hrs measured after serum deprivation by Western blotting. It counts as functional, cell-based. In short, it runs like this:
as §1

Data set [4] deals with HEK293. Briefly: Inhibition of TLR2 expression in human HEK293 cells at 100 uM treated for 24 hrs measured after serum deprivation by Western blotting. It counts as functional, cell-based. The essentials: as §1
The target in data set [5] is Toll-like receptor 2 (Homo sapiens) (UniProt O60603). Briefly: Inhibition of TLR2 in human HEK293 cells stably transfected with TLR2 assessed as decrease in Akt phosphorylation level at Ser473 at 100 uM treated for 24 hrs measured after serum deprivation by Western blotting. It counts as cell-based. In short, it runs like this: (§2)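 Parental HEK293 or TLR2/HEK293 cells (RPMI-1640, 10% heat-inactivated FBS, 37 °C, 5% CO2) exposed to 0, 10 or 100 uM for 24 h, then serum-deprived 0, 12 or 24 h. RIPA lysates of equal cell numbers run on 12% SDS-PAGE; phospho-Akt (Ser473) and total Akt probed by Western blot, milk block, primary antibody overnight at 4 °C.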

The target is the same in data set [6]. Briefly: Inhibition of TLR2-mediated apoptosis in human HEK293 cells stably transfected with TLR2 at 100 uM treated for 24 hrs measured after 12 hrs of serum deprivation by TUNEL assay. It counts as cell-based. In short, it runs like this: (§3)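 With or without 100 uM for 24 h, then serum deprivation 0, 12 or 24 h, in HEK293 or TLR2/HEK293 cells (RPMI-1640, 10% heat-inactivated FBS). Nucleosomal DNA fragmentation detected by in situ TUNEL kit; apoptotic and total cells counted in random fields to give percent apoptotic cells; mean ± SEM of three independent experiments.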

Data set [7] has the same target. Kind of data set: Inhibition of TLR2-mediated apoptosis in human HEK293 cells at 100 uM treated for 24 hrs measured after 12 hrs of serum deprivation by TUNEL assay. It counts as cell-based. The essentials:
as §3

Another data set deals with Albumin (Homo sapiens, UniProt P02768). Kind of data set: Binding affinity to human serum albumin. It counts as ADME. Particulars: isolated protein.
Data set [8] concerns the target Toll-like receptor 2 (Homo sapiens) (UniProt O60603). Briefly: Inhibition of TLR2 in human HEK293 cells stably transfected with TLR2 assessed as decrease in GSK3-beta phosphorylation level at 100 uM treated for 24 hrs measured after serum deprivation by Western blotting. It counts as cell-based. In short, it runs like this:
(§4)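 Cells given 0, 10 or 100 uM for 24 h before 0, 12 or 24 h serum deprivation; HEK293 and TLR2/HEK293 lines cultured in RPMI-1640 plus 10% heat-inactivated FBS. Harvested cells lysed in RIPA buffer, 12% SDS-PAGE, nitrocellulose transfer, immunoblotted for phospho-GSK3beta and total GSK3beta, ECL read-out; mean ± SEM, three independent experiments.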

For data set [9] the target is unchanged. Briefly: Inhibition of TLR2-mediated apoptosis in human HEK293 cells stably transfected with TLR2 at 100 uM treated for 24 hrs measured after 24 hrs of serum deprivation by TUNEL assay. It counts as cell-based. In short, it runs like this:
as §3

Data set [10] shares this target. Briefly: Inhibition of TLR2 in human HEK293 cells stably transfected with TLR2 assessed as decrease in Akt phosphorylation level at Ser473 at 10 uM treated for 24 hrs measured after serum deprivation by Western blotting. The class given is cell-based. In short, it runs like this:
as §2

Data set [11] has the same target. Briefly: Inhibition of TLR2 in human HEK293 cells stably transfected with TLR2 assessed as decrease in GSK3-beta phosphorylation level at 10 uM treated for 24 hrs measured after serum deprivation by Western blotting. The class given is cell-based. In short, it runs like this: as §4
Data set [12] has the same target. Kind of data set: Inhibition of TLR2-mediated apoptosis in human HEK293 cells at 100 uM treated for 24 hrs measured after 24 hrs of serum deprivation by TUNEL assay. The class given is cell-based. The essentials: as §3
For data set [13] the target is unchanged. Briefly: Inhibition of TLR2 in human HEK293 cells assessed as decrease in Akt phosphorylation level at Ser473 at 10 uM treated for 24 hrs measured after serum deprivation by Western blotting. It counts as cell-based. In short, it runs like this: as §2
For data set [14] the target is unchanged. Kind of data set: Inhibition of TLR2 in human HEK293 cells assessed as decrease in GSK3-beta phosphorylation level at 10 uM treated for 24 hrs measured after serum deprivation by Western blotting. It counts as cell-based. The essentials: as §4
The target is the same in data set [15]. Briefly: Inhibition of TLR2 in human HEK293 cells assessed as decrease in Akt phosphorylation level at Ser473 at 100 uM treated for 24 hrs measured after serum deprivation by Western blotting. The class given is cell-based. The essentials:
as §2

Data set [16] shares this target. Briefly: Inhibition of TLR2 in human HEK293 cells assessed as decrease in GSK3-beta phosphorylation level at 100 uM treated for 24 hrs measured after serum deprivation by Western blotting. It counts as cell-based. The essentials: as §4
The nature of data set [17]: Solubility in water. The settings on record: buffer. It counts as physicochemical.

The term inhibition denotes the drop in the measured response relative to a control, in per cent.

Active and inactive are the calls of the source. No cut-off for these calls is given here.

Sequence of Toll-like receptor 2 (Homo sapiens) (O60603 whole entry): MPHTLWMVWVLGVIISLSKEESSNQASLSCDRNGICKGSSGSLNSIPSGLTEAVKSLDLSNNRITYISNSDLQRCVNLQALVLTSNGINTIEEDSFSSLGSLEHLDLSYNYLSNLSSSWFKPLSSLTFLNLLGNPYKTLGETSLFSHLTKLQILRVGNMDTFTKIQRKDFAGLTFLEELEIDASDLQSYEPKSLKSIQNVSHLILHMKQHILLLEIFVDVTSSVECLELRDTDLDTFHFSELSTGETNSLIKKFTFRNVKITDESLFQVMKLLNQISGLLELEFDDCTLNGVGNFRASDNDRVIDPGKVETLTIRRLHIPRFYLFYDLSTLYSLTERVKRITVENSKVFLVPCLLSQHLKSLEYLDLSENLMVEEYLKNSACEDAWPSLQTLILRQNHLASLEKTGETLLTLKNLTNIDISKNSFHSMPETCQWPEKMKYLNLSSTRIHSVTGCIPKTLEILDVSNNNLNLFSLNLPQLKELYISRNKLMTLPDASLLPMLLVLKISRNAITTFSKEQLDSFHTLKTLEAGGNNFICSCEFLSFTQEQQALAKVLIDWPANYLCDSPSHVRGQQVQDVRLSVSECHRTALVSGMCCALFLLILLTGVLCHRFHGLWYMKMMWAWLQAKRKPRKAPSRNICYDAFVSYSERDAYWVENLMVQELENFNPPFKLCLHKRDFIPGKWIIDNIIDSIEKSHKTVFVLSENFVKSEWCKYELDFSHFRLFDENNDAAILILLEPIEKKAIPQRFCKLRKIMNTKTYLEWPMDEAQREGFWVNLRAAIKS
Sequence of Albumin (P02768 whole entry): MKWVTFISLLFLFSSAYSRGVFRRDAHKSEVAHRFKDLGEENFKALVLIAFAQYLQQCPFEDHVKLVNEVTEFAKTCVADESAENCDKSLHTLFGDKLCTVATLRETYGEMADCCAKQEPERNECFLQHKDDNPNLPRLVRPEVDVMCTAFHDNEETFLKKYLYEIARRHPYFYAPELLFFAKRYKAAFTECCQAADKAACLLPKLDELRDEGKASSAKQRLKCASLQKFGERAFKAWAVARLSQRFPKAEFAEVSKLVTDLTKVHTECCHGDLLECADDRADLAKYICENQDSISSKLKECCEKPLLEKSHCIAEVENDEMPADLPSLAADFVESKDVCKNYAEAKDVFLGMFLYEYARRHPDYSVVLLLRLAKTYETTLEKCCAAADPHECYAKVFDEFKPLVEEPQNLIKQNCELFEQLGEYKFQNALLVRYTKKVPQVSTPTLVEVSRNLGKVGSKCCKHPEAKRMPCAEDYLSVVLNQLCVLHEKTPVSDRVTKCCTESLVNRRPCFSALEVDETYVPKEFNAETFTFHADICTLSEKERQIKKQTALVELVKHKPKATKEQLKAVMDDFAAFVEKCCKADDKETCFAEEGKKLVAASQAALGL

Turning to `O=C(O)COc1ccc(/C=C/c2cc(O)cc(O)c2)cc1`, the inhibition entry with HEK293 [1], with HEK293 [2], with HEK293 [3] and with HEK293 [4] was “inactive” throughout.

In the case of `O=C(O)CCCCCOc1ccc(/C=C/c2cc(O)cc(O)c2)cc1` [RESVERATROL HEXANOIC ACID], the outcome in data set [5], in data set [8], in data set [10] and in data set [11] was Active. Also, the inhibition was determined as 20% in data set [6], 11% in data set [7], 49% in data set [9] and 25% in [12]. Moreover, the inhibition result with HEK293 [1], with HEK293 [2], in the data set on HEK293 [3] and in the data set with HEK293 [4] was “Active” in each case. At Albumin, the “fold change (FC)” value turned out to be 40. In addition, the result in data set [13], in data set [14], in data set [15] and in [16] was inactive. Besides, the solubility result in data set [17] is given as “Soluble”.
